Htt clearance – clearance of mutant huntingtin inclusions, primary screen, imaging, HeLa Exon1htt(103Q)mCFP, confocal imaging; 47,000 compounds, 0.42% hits; inhibition, % at 1.5 µM; AID 853, 2007; aggregate imaging; zero = plate's median compound well;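 active = inhibition of aggregate fluorescence above about 70%, also judged a hit by eye on the cell image, limit read from the data, passing the limit was not always enough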;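 also: cells exposed to compound for three days before fixation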
HEK293 NFkB inh – inhibitors of PMA/ionomycin-induced NF-kB reporter, primary screen, antigen receptor NF-kB inhibitor project, cell-based, HEK-293 luciferase reporter, luminescence; inhibition, % at 3 µM; 62,000 compounds, 0.21% hits; HEK-293 NF-kB luciferase reporter; AID 465, 2006;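 active = inhibition above the mean of all tested compounds plus 3 SD, cut at about 40% in these data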
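Material: HEK-293 cells with stable firefly luciferase reporter driven by four HIV NF-kB elements / Also added: PMA plus ionomycin mix as NF-kB-activating stimulus / Compound dosing: 3 µM once, 0.30% DMSO / Times: 1 h pretreatment, 16 h stimulation, 37 °C / Signal: luminescence / Evaluation: per-plate % inhibition versus controls / Benchmarks: DMSO and 10 µM reference inhibitor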
M1 antag – antagonists of rat M1 muscarinic receptor; 64,000 compounds, 3.4% hits; CHO-M1 cells, Fluo-4 calcium, ACh EC80 antagonist mode; active compounds read low; B-score at 10 µM;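 active = calcium fluorescence response, raw or row-and-column corrected B-score, differing from the plate sample mean either way at a set confidence level, mostly lower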
Target sequence (P08482 whole entry, looked up): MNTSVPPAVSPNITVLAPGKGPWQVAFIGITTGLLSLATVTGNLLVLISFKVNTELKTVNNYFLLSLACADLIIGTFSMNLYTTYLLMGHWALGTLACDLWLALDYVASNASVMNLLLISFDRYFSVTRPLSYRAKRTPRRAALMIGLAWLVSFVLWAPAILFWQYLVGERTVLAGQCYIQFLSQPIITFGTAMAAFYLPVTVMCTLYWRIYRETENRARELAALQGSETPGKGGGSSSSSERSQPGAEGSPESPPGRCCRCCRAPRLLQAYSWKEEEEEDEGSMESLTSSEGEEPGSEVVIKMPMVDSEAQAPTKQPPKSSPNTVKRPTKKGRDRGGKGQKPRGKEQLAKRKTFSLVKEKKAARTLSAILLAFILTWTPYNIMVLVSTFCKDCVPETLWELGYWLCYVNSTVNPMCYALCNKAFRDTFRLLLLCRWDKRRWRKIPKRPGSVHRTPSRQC
D1 allo mod – D1 CRE-luciferase signal change, two-sided – cell-based, HEK293 D1, dopamine EC30, D1 allosteric modulator project, primary screen; D(1A) dopamine receptor (Homo sapiens), P21728; dopamine EC30 potentiation; actives deviate in either direction; B-score at 10 µM; 58,000 compounds, 5.9% hits;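 active = luminescence count or its row- and column-corrected plate score outside the 99.7% band of the plate's sample wells, on either side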
M1 agonist – M1 muscarinic receptor agonists, primary screen, CHO-M1 cells, Fluo-4 calcium, agonist mode; Muscarinic acetylcholine receptor M1; Fluo-4 calcium fluorescence; active compounds read high; B-score at 10 µM; 64,000 compounds, 3% hits; AID 626, 2007;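 active = fluorescence rise, raw or as B-score row- and column-corrected plate score, outside the 99.7% band of its plate's samples, either direction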
Jurkat viability – cytotoxicity toward Jurkat T cells, primary screen, cytotoxicity control, cell-based, Jurkat E6.1, 60K MLSMR library. 56,000 compounds, 1.2% hits. inhibition, % at 4 µM. Jurkat E6.1 viability, ATP luminescence, 48 h;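 active = inhibition above the mean inhibition of all tested compounds plus 3 SD, cut at about 28% in these data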
M1 antag conf – rat M1 muscarinic receptor antagonists, confirmation, CHO cells, Fluo-4 calcium, duplicate; shares compounds with M1 antag; ACh EC80 antagonism; active compounds read low; calcium response (max-min fluorescence) at 10 µM; 1,700 compounds, 43% hits; AID 677, 2007;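 active = calcium response below the same-plate mean of wells given acetylcholine alone at its 80%-effect dose, minus 3 SD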
mGluR4 antag – human mGluR4 response to M1 antagonist hits, M1 allosteric modulator project, cell-based, antagonist mode, secondary assay 1 | shares compounds with M1 antag | fluorescence response (max-min) at 10 µM | CHO-mGluR4 calcium flux, Fluo-4 fluorescence, glutamate EC80; active compounds read low | AID 678, 2007 | 1,700 compounds, 0.9% hits;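 active = fluorescence response below the plate's average for near-maximal glutamate wells, less 3 SD of those wells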;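 also: raw unnormalized fluorescence span taken in the window right after glutamate addition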
A number is an active result; i = inactive; nt = not tested or not shown. This is a sample that favours compounds with a hit; in the whole collection about 9.5% have one here.

SMILES	Htt clearance	HEK293 NFkB inh	M1 antag	D1 allo mod	M1 agonist	Jurkat viability	M1 antag conf	mGluR4 antag
CCN1CCN(c2ccc(NC(=O)c3cccc4ncccc34)cc2)CC1	nt	i	-5.1	i	i	i	i	i
CCOC(=O)N1CCN(C(=O)c2ccc(OC)c(OC)c2)CC1	i	nt	nt	nt	nt	nt	nt	nt
CCCCCCN=C(C)C1=C(O)C(C(=O)OC)C(C)(C)CC1=O (stereo unspecified)	nt	i	i	i	i	i	nt	nt
COc1cc2c(cc1OC)C(C(=O)N1CCN(c3ccccn3)CC1)C(c1cccs1)N(C)C2=O (stereo unspecified)	i	i	-2.1	i	i	i	i	i
CCN(CC)CCn1c2ccccc2c2cnc(N)c(C#N)c21	i	nt	nt	nt	nt	nt	nt	nt
O=C(Nc1cnn(Cc2ccc(Cl)c(Cl)c2)c1)C12CC3CC(CC(C3)C1)C2	i	nt	nt	nt	nt	nt	nt	nt
O=C(CCN1CCc2ccccc2CC1)c1ccc2c(c1)OCCO2	nt	nt	-3.9	nt	i	nt	215	i
CC1CCCCN1CCCNC(=O)C1CCN(c2nc3ccccc3o2)CC1 (stereo unspecified)	nt	i	-4.1	i	i	i	67	i
CCn1c(=O)c(C(=O)Nc2cnccn2)c(O)c2ccccc21	nt	i	i	i	i	i	nt	nt
CN(C)CCNc1oc(-c2ccccc2F)nc1C#N	i	i	i	i	i	i	nt	nt
CCCOc1ccc(-c2nnc(-c3ccncc3)o2)cc1	nt	i	-2	i	i	i	i	i
CCCS(=O)(=O)N1CCC(C(=O)NCCN2CCC(Cc3ccccc3)CC2)CC1	nt	i	-4.6	i	i	i	467	i
Cn1c(=O)oc2cc(S(=O)(=O)Nc3ccc4c(c3)OCCO4)ccc21	i	i	i	i	i	i	nt	nt
Cc1nnc(SCC(=O)Nc2ccc(S(=O)(=O)N3CCCC3)cc2)n1N	i	i	-4.7	i	i	i	276	i
Cc1ccc(S(=O)(=O)N2CCC(C(=O)NCCN3CCCCCC3)CC2)cc1	i	i	-3.5	i	i	i	527	i
COc1ccc(C(C#N)N2CCCCC2)cc1OC (stereo unspecified)	nt	i	i	i	i	i	nt	nt
Nc1nc(CSCCO)nc(Nc2ccccc2)n1	i	nt	nt	nt	nt	nt	nt	nt
Cc1ccc2c(c1)N(CCC(=O)NC1CC1)C(=O)C(C)O2 (stereo unspecified)	i	i	-4	i	i	i	i	i
CCS(=O)(=O)N1CCC(C(=O)NCCN2CCN(Cc3ccccc3)CC2)CC1	i	i	-3.4	i	i	i	i	i
COC(=O)Cn1cnc2ccccc2c1=O	i	nt	nt	nt	nt	nt	nt	nt
CCCCC(=NCCO)C1=C(O)C(C(=O)OC)C(C)(C)CC1=O (stereo unspecified)	nt	i	-3.5	i	i	i	i	i
Cc1cccc(C2Nc3ccccc3C(=O)N2CCc2ccccc2)n1 (stereo unspecified)	nt	i	-11	i	i	i	i	i
Cc1noc(C)c1S(=O)(=O)N1CCC(C(=O)NCCN2CCC(C)CC2)CC1	nt	i	-4.3	nt	i	nt	i	i
CCCC1(CCC)NC(=O)NC1=O	i	i	-2.9	i	i	i	i	i
NC(=O)C1CCN(c2nc(C3CC3)nc3c2nnn3Cc2ccccc2Cl)CC1	nt	i	i	nt	i	nt	nt	nt
COc1ccccc1OCC(O)Cn1c(=N)n(CCN2CCCCC2)c2ccccc21 (stereo unspecified)	i	i	-1.6	-2.5	i	nt	i	i
COCCn1c(C23CC4CC(CC(C4)C2)C3)n[nH]c1=S	i	i	-2.8	i	i	i	i	i
O=C(c1ccc(N2CCCCS2(=O)=O)cc1)N1CCN(c2ccc(N3CCOCC3)nn2)CC1	nt	i	i	i	i	i	nt	nt

Screening results (PubChem)
